Test results taken from ChEMBL document CHEMBL4052634, “Covalent inhibitors of LgtC: A blueprint for the discovery of non-substrate-like inhibitors for bacterial glycosyltransferases” (Bioorg Med Chem, 2017).
The source made the active and inactive calls. The rule behind the calls is not given here.

Tests used:
[1] = target: Intestinal-type alkaline phosphatase (Bos taurus) (UniProt P19111); assay: Inhibition of calf intestinal alkaline […] at 0.1 to 100 uM using UDP as substrate after 20 mins by malachite green dye-based assay
Intestinal-type alkaline phosphatase (Bos taurus), sequence (P19111 20-506 limits assumed): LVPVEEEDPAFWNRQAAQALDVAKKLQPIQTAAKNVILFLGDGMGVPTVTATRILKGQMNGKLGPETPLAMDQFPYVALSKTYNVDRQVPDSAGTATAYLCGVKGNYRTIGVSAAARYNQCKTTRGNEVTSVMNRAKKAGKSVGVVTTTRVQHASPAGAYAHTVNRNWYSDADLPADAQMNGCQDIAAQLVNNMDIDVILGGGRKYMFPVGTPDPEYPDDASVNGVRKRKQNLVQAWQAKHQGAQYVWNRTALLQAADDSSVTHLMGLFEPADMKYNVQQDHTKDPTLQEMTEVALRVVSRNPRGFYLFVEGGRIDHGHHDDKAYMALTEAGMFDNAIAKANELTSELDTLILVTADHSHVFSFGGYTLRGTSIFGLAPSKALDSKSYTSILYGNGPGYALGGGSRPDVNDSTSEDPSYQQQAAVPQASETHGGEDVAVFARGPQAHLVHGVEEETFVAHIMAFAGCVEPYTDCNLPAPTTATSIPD

[2] = tested on: Neisseria meningitidis; assay: Binding affinity to Neisseria meningitidis alpha-1,4-galactosyltransferase assessed as covalent adduct formation at 100 uM after 20 mins by mass spectrometric analysis; conditions: TDE = time-dependent effect
How it was run: (§1)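 LgtC stock without DTT activation, diluted in 13 mM HEPES pH 7.0, incubated with inhibitor (100 or 50 µM, added in DMSO; 10% final DMSO) for 20 min at 30 °C; samples injected directly for electrospray MS to detect protein-inhibitor adducts.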

[3] = tested on: Neisseria meningitidis; assay: (§2) Inhibition of Neisseria meningitidis alpha-1,4-galactosyltransferase assessed as consumption of donor UDP-Gal by measuring turnover rate at 0.1 to 100 uM using lactose as substrate preincubated for 5 mins followed by lactose and UDP-Gal addition measured after 20 mins by malachite green dye-based assay relative to total UDP-Gal used
[4] = tested on: Neisseria meningitidis; assay: as §2, with “20” for “5”
[5] = tested on: Neisseria meningitidis; assay: as §2, with “30” for “5”
[6] = tested on: Neisseria meningitidis; assay: as §2, with “60” for “5”
[7] = tested on: Neisseria meningitidis; assay: Inhibition of Neisseria meningitidis alpha-1,4-galactosyltransferase assessed as rate constant for enzyme activity at 6 uM using lactose as substrate preincubated with substrate measured after 20 mins in presence of UDP-Gal
How it was run: (§3)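 Activity measured at a series of inhibitor concentrations (0.5-200 µM range overall) after pre-incubation with LgtC for 0, 5, 10, 20 and 30 min, using the pre-incubation protocols (lactose 2 mM, UDP-Gal 28 µM, 20 min at 30 °C, malachite green); % of DMSO control plotted semi-logarithmically versus pre-incubation time to give kobs; kobs versus concentration gave Ki and kinact; triplicate.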

[8] = tested on: Neisseria meningitidis; assay: Inhibition of Neisseria meningitidis alpha-1,4-galactosyltransferase assessed as rate constant for enzyme activity at 15 uM using lactose as substrate preincubated with substrate measured after 20 mins in presence of UDP-Gal; how it was run: as §3
[9] = tested on: Neisseria meningitidis; assay: Inhibition of Neisseria meningitidis alpha-1,4-galactosyltransferase assessed as rate constant for enzyme activity at 100 uM using lactose as substrate preincubated with substrate measured after 20 mins in presence of UDP-Gal; how it was run: as §3
[10] = tested on: Neisseria meningitidis; assay: Inhibition of Neisseria meningitidis alpha-1,4-galactosyltransferase assessed as rate constant for enzyme activity at 200 uM using lactose as substrate preincubated with substrate measured after 20 mins in presence of UDP-Gal; how it was run: as §3
[11] = tested on: Neisseria meningitidis; assay: Binding affinity to Neisseria meningitidis alpha-1,4-galactosyltransferase assessed as covalent-enzyme adduct formation at 50 uM after 20 mins by mass spectroscopy; conditions: 100 uM, in the assay text read “at 100 uM” for “at 50 uM”; how it was run: as §1
[12] = tested on: Neisseria meningitidis; assay: as §2, with “50” for “100”
[13] = tested on: Neisseria meningitidis; assay: Inhibition of Neisseria meningitidis alpha-1,4-galactosyltransferase assessed as consumption of donor UDP-Gal by measuring turnover rate at 0.1 to 50 uM using lactose as substrate in presence of UDP-Gal measured after 20 min by malachite green dye-based assay relative to total UDP-Gal used
How it was run: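 No pre-incubation: DTT-activated LgtC with MnCl2 5 mM, CIP 10 U/mL, egg-white lysozyme 1 mg/mL, 0.01% Triton, 13 mM HEPES pH 7.0, lactose 2 mM, inhibitor in DMSO (10% final); started with UDP-Gal 28 µM, 20 min at 30 °C, 20-50% donor turnover. Malachite green read at 620 nm against a UDP calibration curve, background without acceptor subtracted, % of assay window; triplicate minimum; IC50 from sigmoidal fit.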

[14] = tested on: Neisseria meningitidis; assay: as §2, with “assessed as” for “assessed”, “50” for “100”, “20” for “5”
[15] = tested on: Neisseria meningitidis; assay: as §2, with “50” for “100”, “30” for “5”
[16] = tested on: Neisseria meningitidis; assay: as §2, with “50” for “100”, “60” for “5”
[17] = tested on: Neisseria meningitidis; assay: as §2, with “50” for “100”, “180” for “5”
[18] = tested on: Neisseria meningitidis; assay: Binding affinity to Neisseria meningitidis alpha-1,4-galactosyltransferase assessed as covalent adduct formation at 50 uM by mass spectrometric analysis; conditions: TDE = time-dependent effect; how it was run: as §1
[19] = tested on: Neisseria meningitidis; assay: Inhibition of Neisseria meningitidis alpha-1,4-galactosyltransferase assessed as rate constant for enzyme activity at 1.5 uM using lactose as substrate preincubated with substrate measured after 20 mins in presence of UDP-Gal; how it was run: as §3
[20] = tested on: Neisseria meningitidis; assay: Inhibition of Neisseria meningitidis alpha-1,4-galactosyltransferase assessed as rate constant for enzyme activity at 2 uM using lactose as substrate preincubated with substrate measured after 20 mins in presence of UDP-Gal; how it was run: as §3
[21] = tested on: Neisseria meningitidis; assay: Inhibition of Neisseria meningitidis alpha-1,4-galactosyltransferase assessed as rate constant for enzyme activity at 3 uM using lactose as substrate preincubated with substrate measured after 20 mins in presence of UDP-Gal; how it was run: as §3

With `O=C1/C(=C\c2cccc(OCc3ccccc3)c2)C(C(F)(F)F)=NN1c1ccccc1` as the compound, how does the inhibition [1] read?
Its inhibition is “inactive”.

What about the Activity [2] of the same compound?
The Activity was “Tde”.

And the inhibition [3]?
Its inhibition is 30%.

And the inhibition [4]?
Its inhibition is 27%.

What about the inhibition [5] of the same compound?
Its inhibition is 24%.

What about the inhibition [6] of the same compound?
Its inhibition is 29%.

What about the K [7] of the same compound?
Its K is 0.01 min⁻¹.

What about the K [8] of the same compound?
Its K is 0.021 min⁻¹.

And the K [9]?
Its K is 0.072 min⁻¹.

And the K [10]?
The K was 0.079 min⁻¹.

What about the Activity [11] of the same compound?
Its Activity is “Active”.

`COc1ccc(/C=C2\C(=O)N(c3ccccc3)N=C2C(F)(F)F)cc1Br` was tested. Which inhibition [12] did it give?
Its inhibition is 32%.

What about the inhibition [13] of the same compound?
Its inhibition is 30%.

What about the inhibition [14] of the same compound?
The inhibition was 32%.

What about the inhibition [15] of the same compound?
Its inhibition is 32%.

What about the inhibition [16] of the same compound?
Its inhibition is 39%.

What about the inhibition [17] of the same compound?
Its inhibition is 26%.

And the Activity [18]?
The Activity was “Tde”.

And the K [19]?
Its K is 0.017 min⁻¹.

And the K [20]?
The K was 0.012 min⁻¹.

What about the K [21] of the same compound?
Its K is 0.025 min⁻¹.
